Converted amounts (≈) assume the structure as drawn. The source made the active and inactive calls. The calls are words filed in the database; no cut-off is given here.
Assays:
[1] = test system: Staphylococcus haemolyticus; assay: Antibacterial activity against Staphylococcus haemolyticus after 18 to 22 hrs by broth microdilution method; format: functional
Procedure, shortened: (§1)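 Clinical respiratory-tract isolates from patients, subcultured for purity and identified conventionally. Broth microdilution per NCCLS in Mueller–Hinton II broth; each plate had growth controls (bacteria, no compound) and medium-only controls. Incubation 18–22 h at 35 °C. MIC taken as the lowest concentration giving complete growth inhibition by unaided eye.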

Staphylococcus hominis = assay: Antibacterial activity against Staphylococcus hominis after 18 to 22 hrs by broth microdilution method; format: functional; procedure, shortened: as §1
Staphylococcus aureus = assay: Antibacterial activity against Staphylococcus aureus after 18 to 22 hrs by broth microdilution method; format: functional; procedure, shortened: as §1
Klebsiella oxytoca = assay: Antibacterial activity against Klebsiella oxytoca after 18 to 22 hrs by broth microdilution method; format: functional; procedure, shortened: as §1
Klebsiella pneumoniae = assay: Antibacterial activity against Klebsiella pneumoniae after 18 to 22 hrs by broth microdilution method; format: functional; procedure, shortened: as §1
[Candida] sake = Antifungal activity against Candida sake after 24 hrs by broth microdilution method; format: functional; details: Fermentozyma sake
Procedure, shortened: (§2)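 Candida isolates from respiratory-tract specimens, tested by NCCLS broth microdilution in Sabouraud dextrose broth. Serial compound dilutions inoculated to 10³/mL, with fungus-only and medium-only controls. Incubated 24 h at 37 °C. MIC was the lowest concentration with complete visible growth inhibition.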

Helicobacter pylori [2] = assay: Antibacterial activity against metronidazole-resistant Helicobacter pylori isolate 8 after 72 hrs by agar dilution method; format: functional; details: isolate 8, 72 h
Procedure, shortened: (§3)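 H. pylori clinical isolates (ATCC 43504 control each session) stored at -80 °C and subcultured twice on Columbia agar with 10% horse serum and 0.25% yeast extract. Suspensions of 0.5 McFarland were spotted by Steer's replicator at about 5 × 10⁵ CFU/spot onto agar with twofold compound dilutions. Plates were incubated 72 h at 37 °C in 10% CO₂. MIC was the lowest concentration without visible growth.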

Pichia kudriavzevii = assay: Antifungal activity against Candida krusei after 24 hrs by broth microdilution method; format: functional; procedure, shortened: as §2
Proteus vulgaris = assay: Antibacterial activity against Proteus vulgaris after 18 to 22 hrs by broth microdilution method; format: functional; procedure, shortened: as §1
AGS [3] = assay: Antiinflammatory activity in human AGS cells assessed as inhibition of IL-8 production at 5 ug/mL after 24 hrs; format: functional, cell-based
Procedure, shortened: (§4)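 AGS gastric adenocarcinoma cells were grown in F-12K with 10% FBS. They were seeded at 1 × 10⁵/mL for 24 h, preincubated 1 h with compound at 5 or 0.5 µg/mL, then exposed to H. pylori.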

Helicobacter pylori [4] = assay: Antibacterial activity against Helicobacter pylori ATCC 43504 clinical isolates after 72 hrs by agar dilution method; format: functional; details: ATCC 43504, 72 h
Procedure, shortened: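 Agar dilution per NCCLS. Twenty clinical strains from duodenal ulcer or gastritis patients, with ATCC 43504 as control in each session, were subcultured twice on Columbia agar plus 10% horse serum and 0.25% yeast extract (72 h, 37 °C, 10% CO₂). Inoculum of 0.5 McFarland in Wilkins Chalgren broth, about 5 × 10⁵ CFU/spot by Steer's replicator. Plates held twofold compound dilutions down to 0.0039 µg/mL and were incubated 72 h at 37 °C, 10% CO₂. MIC was the lowest concentration inhibiting visible growth.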

Citrobacter freundii = assay: Antibacterial activity against Citrobacter freundii after 18 to 22 hrs by broth microdilution method; format: functional; procedure, shortened: as §1
Helicobacter pylori [5] = assay: Antibacterial activity against metronidazole-resistant Helicobacter pylori isolate 18 after 72 hrs by agar dilution method; format: functional; details: isolate 18, 72 h; procedure, shortened: as §3
Klebsiella aerogenes = assay: Antibacterial activity against Enterobacter aerogenes after 18 to 22 hrs by broth microdilution method; format: functional; procedure, shortened: as §1
Enterobacter = assay: Antibacterial activity against Enterobacter after 18 to 22 hrs by broth microdilution method; format: functional; procedure, shortened: as §1
Helicobacter pylori [6] = assay: Antibacterial activity against metronidazole-resistant Helicobacter pylori isolate 20 after 72 hrs by agar dilution method; format: functional; details: isolate 20, 72 h; procedure, shortened: as §3
Helicobacter pylori [7] = assay: Antibacterial activity against metronidazole-resistant Helicobacter pylori NCTC 11637 after 72 hrs by agar dilution method; format: functional; details: NCTC 11637, 72 h; procedure, shortened: as §3
Helicobacter pylori [8] = assay: Antibacterial activity against metronidazole-resistant Helicobacter pylori isolate 1 after 72 hrs by agar dilution method; format: functional; details: isolate 1, 72 h; procedure, shortened: as §3
Candida albicans = assay: Antifungal activity against Candida albicans after 24 hrs by broth microdilution method; format: functional; procedure, shortened: as §2
Enterococcus faecalis = assay: Antibacterial activity against Streptococcus faecalis after 18 to 22 hrs by broth microdilution method; format: functional; procedure, shortened: as §1
[9] = test system: Staphylococcus epidermidis; assay: Antibacterial activity against Staphylococcus epidermidis after 18 to 22 hrs by broth microdilution method; format: functional; procedure, shortened: as §1
AGS [10] = assay: Antiinflammatory activity in human AGS cells assessed as inhibition of IL-8 production at 0.5 ug/mL after 24 hrs; format: functional, cell-based; procedure, shortened: as §4
Escherichia coli = assay: Antibacterial activity against Escherichia coli after 18 to 22 hrs by broth microdilution method; format: functional; procedure, shortened: as §1

SMILES	MIC [1]	MIC (Staphylococcus hominis)	MIC (Staphylococcus aureus)	MIC (Klebsiella oxytoca)	MIC (Klebsiella pneumoniae)	MIC ([Candida] sake)	MIC (Helicobacter pylori [2])	MIC (Pichia kudriavzevii)	MIC (Proteus vulgaris)	inhibition (AGS [3])	MIC50 (Helicobacter pylori [4])	MIC90 (Helicobacter pylori [4])	MIC (Citrobacter freundii)	MIC (Helicobacter pylori [5])	MIC (Klebsiella aerogenes)	MIC (Enterobacter)	MIC (Helicobacter pylori [6])	MIC (Helicobacter pylori [7])	MIC (Helicobacter pylori [8])	MIC (Candida albicans)	also measured
O=C(O)c1ccc(NC(=O)c2cc3cc([N+](=O)[O-])ccc3oc2=O)cc1	> 128 µg/mL	> 128 µg/mL	> 128 µg/mL	> 128 µg/mL	> 128 µg/mL	> 128 µg/mL	64 µg/mL (≈ 181 µM)	> 128 µg/mL	> 128 µg/mL	inactive	128 µg/mL (≈ 361 µM)	128 µg/mL (≈ 361 µM)	> 128 µg/mL	128 µg/mL (≈ 361 µM)	> 128 µg/mL	> 128 µg/mL	64 µg/mL (≈ 181 µM)	128 µg/mL (≈ 361 µM)	128 µg/mL (≈ 361 µM)	> 128 µg/mL	MIC (Enterococcus faecalis): > 128 µg/mL; MIC [9]: > 128 µg/mL; inhibition (AGS [10]): inactive; MIC (Escherichia coli): > 128 µg/mL
CCOC(=O)c1ccc(NC(=O)c2cc3cccc(O)c3oc2=O)cc1	> 128 µg/mL	> 128 µg/mL	> 128 µg/mL	> 128 µg/mL	> 128 µg/mL	> 128 µg/mL	> 128 µg/mL	> 128 µg/mL	> 128 µg/mL	inactive	> 128 µg/mL	> 128 µg/mL	> 128 µg/mL	> 128 µg/mL	> 128 µg/mL	> 128 µg/mL	> 128 µg/mL	> 128 µg/mL	> 128 µg/mL	> 128 µg/mL	MIC (Enterococcus faecalis): > 128 µg/mL; MIC [9]: > 128 µg/mL; inhibition (AGS [10]): inactive; MIC (Escherichia coli): > 128 µg/mL
O=C(O)c1ccc(NC(=O)c2cc3cc(Br)cc(Cl)c3oc2=O)cc1	> 128 µg/mL	> 128 µg/mL	> 128 µg/mL	> 128 µg/mL	> 128 µg/mL	> 128 µg/mL	32 µg/mL (≈ 75.7 µM)	> 128 µg/mL	> 128 µg/mL	inactive	8 µg/mL (≈ 18.9 µM)	32 µg/mL (≈ 75.7 µM)	> 128 µg/mL	16 µg/mL (≈ 37.9 µM)	> 128 µg/mL	> 128 µg/mL	32 µg/mL (≈ 75.7 µM)	32 µg/mL (≈ 75.7 µM)	16 µg/mL (≈ 37.9 µM)	> 128 µg/mL	MIC (Enterococcus faecalis): > 128 µg/mL; MIC [9]: > 128 µg/mL; inhibition (AGS [10]): inactive; MIC (Escherichia coli): > 128 µg/mL
O=C(O)c1ccc(NC(=O)c2cc3cc(O)ccc3oc2=O)cc1	> 128 µg/mL	> 128 µg/mL	> 128 µg/mL	> 128 µg/mL	> 128 µg/mL	> 128 µg/mL	16 µg/mL (≈ 49.2 µM)	> 128 µg/mL	> 128 µg/mL	inactive	16 µg/mL (≈ 49.2 µM)	> 128 µg/mL	> 128 µg/mL	16 µg/mL (≈ 49.2 µM)	> 128 µg/mL	> 128 µg/mL	4 µg/mL (≈ 12.3 µM)	16 µg/mL (≈ 49.2 µM)	4 µg/mL (≈ 12.3 µM)	> 128 µg/mL	MIC (Enterococcus faecalis): > 128 µg/mL; MIC [9]: > 128 µg/mL; inhibition (AGS [10]): inactive; MIC (Escherichia coli): > 128 µg/mL
O=C(O)c1ccc(NC(=O)c2cc3cccc(O)c3oc2=O)cc1	> 128 µg/mL	> 128 µg/mL	> 128 µg/mL	> 128 µg/mL	> 128 µg/mL	> 128 µg/mL	> 128 µg/mL	> 128 µg/mL	> 128 µg/mL	inactive	> 128 µg/mL	> 128 µg/mL	> 128 µg/mL	> 128 µg/mL	> 128 µg/mL	> 128 µg/mL	> 128 µg/mL	4 µg/mL (≈ 12.3 µM)	> 128 µg/mL	> 128 µg/mL	MIC (Enterococcus faecalis): > 128 µg/mL; MIC [9]: > 128 µg/mL; inhibition (AGS [10]): inactive; MIC (Escherichia coli): > 128 µg/mL
